{"source": "ChEMBL document CHEMBL1144027", "about": "“Synthesis and antimycobacterial evaluation of newer 1-cyclopropyl-1,4-dihydro-6-fluoro-7-(substituted secondary amino)-8-methoxy-5-(sub)-4-oxoquinoline-3-carboxylic acids” (Bioorg Med Chem, 2008)", "system": "Mycobacterium tuberculosis", "test": "Antimycobacterial activity against multidrug resistant Mycobacterium tuberculosis by agar dilution method", "assay_type": "functional", "how_it_was_run": "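Agar dilution MIC on Middlebrook 7H11 agar with OADC, following the NCCLS-recommended approach, run in duplicate. The MDR clinical isolate was resistant to isoniazid, rifampicin, ethambutol and ofloxacin.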"}
{"smiles": "COc1c(N2CCN(C)C(c3ccccc3)C2)c(F)c([N+](=O)[O-])c2c(=O)c(C(=O)O)cn(C3CC3)c12", "note": "(centres undefined)", "values": [{"measurement": "MIC", "result": 3.14, "unit": "µM"}]}
{"smiles": "COc1c(N2COCC2(C)C)c(F)c([N+](=O)[O-])c2c(=O)c(C(=O)O)cn(C3CC3)c12", "values": [{"measurement": "MIC", "result": 0.93, "unit": "µM"}]}
{"smiles": "COc1c(N2CCNC(C)C2)c(F)cc2c(=O)c(C(=O)O)cn(C3CC3)c12", "note": "(centres undefined) [GATIFLOXACIN]", "values": [{"measurement": "MIC", "result": 8.34, "unit": "µM"}]}
{"smiles": "COc1c(N2CC(C)OC(C)C2)c(F)c([N+](=O)[O-])c2c(=O)c(C(=O)O)cn(C3CC3)c12", "note": "(centres undefined)", "values": [{"measurement": "MIC", "result": 1.79, "unit": "µM"}]}
{"smiles": "COc1c(N2CCn3cc(C(=O)O)nc3C2)c(F)cc2c(=O)c(C(=O)O)cn(C3CC3)c12", "values": [{"measurement": "MIC", "result": 1.76, "unit": "µM"}]}
{"smiles": "COc1c(N2CCN(Cc3ccc4c(c3)OCO4)CC2)c(F)cc2c(=O)c(C(=O)O)cn(C3CC3)c12", "values": [{"measurement": "MIC", "result": 1.57, "unit": "µM"}]}
{"smiles": "COc1c(N2CCc3ccccc3C2C(=O)NC(C)(C)C)c(F)c([N+](=O)[O-])c2c(=O)c(C(=O)O)cn(C3CC3)c12", "note": "(centres undefined)", "values": [{"measurement": "MIC", "result": 2.82, "unit": "µM"}]}
{"smiles": "COc1c(N2COCC2(C)C)c(F)cc2c(=O)c(C(=O)O)cn(C3CC3)c12", "values": [{"measurement": "MIC", "result": 2.07, "unit": "µM"}]}
{"smiles": "COc1ccc(CC2C3=C(CCCC3)CCN2c2c(F)c(N)c3c(=O)c(C(=O)O)cn(C4CC4)c3c2OC)cc1", "note": "(centres undefined)", "values": [{"measurement": "MIC", "result": 2.85, "unit": "µM"}]}
{"smiles": "COc1c(N2CCn3cc(C(=O)O)nc3C2)c(F)c([N+](=O)[O-])c2c(=O)c(C(=O)O)cn(C3CC3)c12", "values": [{"measurement": "MIC", "result": 1.6, "unit": "µM"}]}
{"smiles": "COc1ccc(CC2C3=C(CCCC3)CCN2c2c(F)c([N+](=O)[O-])c3c(=O)c(C(=O)O)cn(C4CC4)c3c2OC)cc1", "note": "(centres undefined)", "values": [{"measurement": "MIC", "result": 0.33, "unit": "µM"}]}
{"smiles": "COc1c(N2CCSCC2)c(F)c([N+](=O)[O-])c2c(=O)c(C(=O)O)cn(C3CC3)c12", "values": [{"measurement": "MIC", "result": 1.84, "unit": "µM"}]}
{"smiles": "COc1c(N2CCC3(CC2)OCCO3)c(F)c([N+](=O)[O-])c2c(=O)c(C(=O)O)cn(C3CC3)c12", "values": [{"measurement": "MIC", "result": 0.41, "unit": "µM"}]}
{"smiles": "CCN(CC)C(=O)C1CCCN(c2c(F)c([N+](=O)[O-])c3c(=O)c(C(=O)O)cn(C4CC4)c3c2OC)C1", "note": "(centres undefined)", "values": [{"measurement": "MIC", "result": 1.55, "unit": "µM"}]}
{"smiles": "COc1c(N2CCN(C(=O)C3COc4ccccc4O3)CC2)c(F)cc2c(=O)c(C(=O)O)cn(C3CC3)c12", "note": "(centres undefined)", "values": [{"measurement": "MIC", "result": 0.74, "unit": "µM"}]}
{"smiles": "COc1c(N2CCSCC2)c(F)cc2c(=O)c(C(=O)O)cn(C3CC3)c12", "values": [{"measurement": "MIC", "result": 2.06, "unit": "µM"}]}
{"smiles": "COc1c(N2CC(C)OC(C)C2)c(F)cc2c(=O)c(C(=O)O)cn(C3CC3)c12", "note": "(centres undefined)", "values": [{"measurement": "MIC", "result": 3.99, "unit": "µM"}]}
{"smiles": "COc1c(N2CCC3(CC2)OCCO3)c(F)cc2c(=O)c(C(=O)O)cn(C3CC3)c12", "values": [{"measurement": "MIC", "result": 1.86, "unit": "µM"}]}
{"smiles": "COc1c(N2CCN(C(c3ccccc3)c3ccc(Cl)cc3)CC2)c(F)c([N+](=O)[O-])c2c(=O)c(C(=O)O)cn(C3CC3)c12", "note": "(centres undefined)", "values": [{"measurement": "MIC", "result": 1.28, "unit": "µM"}]}
{"smiles": "NNC(=O)c1ccncc1", "note": "[ISONIAZID]", "values": [{"measurement": "MIC", "result": 45.6, "unit": "µM"}]}
{"smiles": "COc1c(N2CCN(C(=O)C3COc4ccccc4O3)CC2)c(F)c([N+](=O)[O-])c2c(=O)c(C(=O)O)cn(C3CC3)c12", "note": "(centres undefined)", "values": [{"measurement": "MIC", "result": 2.74, "unit": "µM"}]}
{"smiles": "COc1ccc(CC2C3=C(CCCC3)CCN2c2c(F)cc3c(=O)c(C(=O)O)cn(C4CC4)c3c2OC)cc1", "note": "(centres undefined)", "values": [{"measurement": "MIC", "result": 1.46, "unit": "µM"}]}
{"smiles": "CCN(CC)C(=O)C1CCCN(c2c(F)cc3c(=O)c(C(=O)O)cn(C4CC4)c3c2OC)C1", "note": "(centres undefined)", "values": [{"measurement": "MIC", "result": 3.39, "unit": "µM"}]}
{"smiles": "COc1c(N2CCN(Cc3ccc4c(c3)OCO4)CC2)c(F)c([N+](=O)[O-])c2c(=O)c(C(=O)O)cn(C3CC3)c12", "values": [{"measurement": "MIC", "result": 0.35, "unit": "µM"}]}
